Compound activity from PubChem BioAssay.
Rows were chosen to be rich in hits. Some 1.7% of all compounds tested hit in one or more screens of this group.
Neddyl block = inhibitors of cullin neddylation, primary screen, biochemical, TR-FRET, uHTS, NAE and Ubc12; NEDD8-conjugating enzyme Ubc12 (Homo sapiens) + NEDD8-activating enzyme E1 regulatory …; inhibition, % at 25 µM; 360,000 tested, 0.58% active; in the data active = inhibition above about 36%
Efflux pump inh = inhibitors of Candida efflux pumps in yeast, primary screen, S. cerevisiae, Nile Red, multiplex; 330,000 tested, 0.44% active; S. cerevisiae Candida pump triplex; inhibition, % at 10 µM;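 active = plate passing quality check with inhibition over a set limit, or well fluorescence over plate mean plus 4 SD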;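 also: Nile Red retained in pooled yeast measured as flow cytometry median fluorescence; 0% = buffer negative control and 100% = Enniatin B positive control; higher means more Nile Red kept so more efflux inhibition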
Arr AP2 block = inhibitors of beta-arrestin/AP2 binding, primary screen, biochemical, GPCR trafficking, flow cytometry. beta-arrestin 1 C-terminal peptide binding to AP2 beta2-adaptin appendage (human). FITC-arrestin peptide / GST-AP2 beads; AP2 beta2 appendage carries R879A mutation. inhibition, % at 10 µM. 340,000 tested, 0.31% active. AID 504490, 2011;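 active = inhibition above a set limit, near 3 SD of compounds lacking own fluorescence, cut at about 54% in these data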;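 also: plate controls were DMSO wells for no effect and 5 µM unlabelled arrestin peptide for full effect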
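System: GST-tagged AP2 beta2-adaptin appendage (R879A) on 4 µm glutathione beads / Reagent: FITC-arrestin peptide, 50 nM / Detection: HyperCyt-sampled flow cytometry, FL1 channel, ex 488/em 535 nm / Timing: 12 min plus 1 h, RT / Buffer or medium: PBS plus Tween 20 (0.05%) and BSA (0.1%)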
Pemphigus Ab inh = inhibitors of pemphigus antibody binding to DSG3, primary screen, biochemical, bead-based, flow cytometry, scFv-GFP; Desmoglein-3 (Homo sapiens), P32926; DSG3-coupled beads, scFv-anti-DSG3-GFP binding; active compounds read low; binding (percent of control), % at 10 µM; 310,000 tested, 0.48% active;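 active = binding more than 3 SD below its plate's average and above zero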;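 also: hits lower antibody fragment binding to DSG3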
* marks the source's active call; other numbers are inactive results; i = inactive; . = no result given; ! = not confirmed by another sample.

SMILES	Neddyl block	Efflux pump inh	Arr AP2 block	Pemphigus Ab inh
COc1ccccc1/C=C/c1nc(S(=O)(=O)c2ccccc2)c(NCCN(C)C)o1	41.8*	0.1	-3.3	119.3
CCOC(=O)c1ccc(NC(=S)N2CCN(S(C)(=O)=O)CC2)cc1	-0.3	-0.1	4.1	57.1*
N#C/C(=C\c1cn(-c2ccccc2)nc1-c1cc2ccccc2o1)c1nc2ccccc2[nH]1	.	0.0	-6.6	85.3
COC(=O)c1ccc(NC(=O)c2cn(-c3ccccc3)nc2-c2ccncc2)cc1	-8.1	-0.1	1.0	84.0
CC1CC(C)CN(c2ncc3c(n2)CC(c2ccccc2)CC3=O)C1 (centres undefined)	-20.6	0.0	16.8	71.5*
CC1CN(CC(=O)Nc2ccc([N+](=O)[O-])cc2Br)CC(C)O1 (centres undefined)	-27.7	-0.1	-8.8	98.7
COC(=O)C(C)Sc1nc(NCc2ccccc2)nc(N(C)C)n1 (centres undefined)	-8.2	-0.1	2.8	83.9*
CN1CCN(C2=C(Cl)C(=O)C(c3cnc(N4CCCCC4)s3)=C(Cl)C2=O)CC1	-3.0	0.2	107.0*	103.1
Cc1sc(NC(=O)c2ccco2)c(CN2CCN(c3ccc(F)cc3)CC2)c1C	28.8	-0.2	2.8	95.5
CC(C)(C)[C@H]1COC(=O)[C@H](Cc2ccc(F)cc2)CC/C=C/C[C@@H](CC(=O)N[C@H](CO)Cc2ccccc2)C(=O)N1	-26.7	0.1	11.0	96.5
O=C(O)c1cccc(-n2cccc2/C=C/[N+](=O)[O-])c1	16.0	0.3	30.2	24.3*
COc1ccc(C=O)c(OCc2cn(CC(=O)c3ccc(O)cc3)nn2)c1	4.8	.	6.9	111.5
Cc1ccc2nc(NC(=O)c3ccc4ncsc4c3)sc2c1	34.5	0.3	3.7	-6.3*
CCCCN(CC)Cc1c(O)ccc2c(-c3ccccc3)cc(=O)oc12	42.6*	0.1	4.0	100.8
CC(C)OC(=O)/C(=C\c1ccc2c(c1)c1ccccc1n2C)NC(=O)c1ccccc1	38.5*	-0.1	0.2	100.9
O=C(Nc1cc(Cl)ccc1Oc1ccccc1)c1cnccn1	-7.4	-0.1	3.1	66.1*
Cc1cc(C)n(CC2CC(=O)N(c3ccc(Cl)c(Cl)c3)C2=O)n1 (centres undefined)	-3.1	0.0	-2.6	102.2
CC1CC(C)CN(C(=O)C2CCN(C(=O)Nc3ccccc3)CC2)C1 (centres undefined)	11.2	-0.1	2.4	110.9
CCc1ccc(S(=O)(=O)NC2CCCCNC2=O)cc1 (centres undefined)	6.3	-0.1	12.5	76.3*
CCCOC(=O)c1c(NC(=O)CSc2nc(-c3ccco3)cc(C(F)(F)F)n2)sc(C(=O)OC)c1C	15.7	0.0	-7.0	98.9
O=C(NCc1ccco1)c1ccc(Cl)nc1	-5.0	0.1	23.3	78.3*
CN(C)S(=O)(=O)c1ccc(NC(=O)CN2CCN(C(c3ccccc3)c3ccccc3)CC2)cc1	-1.3	0.0	26.3	99.6
CC(C)(C)NC(=O)C1c2ccccc2OCC(=O)N1Cc1cccnc1 (centres undefined)	5.7	.	.	.
COCCCNC(=S)N(CCCO)Cc1cc2cc3c(cc2[nH]c1=O)OCCO3	29.5	-0.1	0.1	113.3
CCSc1nc2c(c(=O)[nH]1)C(c1cccnc1)C(C(=O)OC)=C(C)N2 (centres undefined)	12.5	0.3	10.4	.
SMILES	Neddyl block	Efflux pump inh	Arr AP2 block	Pemphigus Ab inh
CCCCOC(=O)CSc1nc(N)c(C#N)c(-c2ccc(OCC)cc2)c1C#N	i	0.1	17.2	80.1*
Nc1nc(Nc2ccccc2)nc2c1ncn2[C@@H]1O[C@H](CO)[C@@H](O)[C@H]1O	9.0	0.0	-1.2	101.8
O=C(N/N=C\c1ccc(F)cc1)c1ccc(F)cc1	-16.3	0.0	9.0	105.8
N#C/C(=C\c1ccc(/C=C(/C#N)c2nn(CCO)c(N)c2C#N)cc1)c1nn(CCO)c(N)c1C#N	3.9	0.1	2.5	85.9*
CC1CN(S(=O)(=O)c2ccccc2)CN1C(=O)N1CCOCC1 (centres undefined)	4.8	0.0	19.1	100.7
Cc1ccc(C(=O)NNC(=O)CCn2nnc3ccccc32)cc1	-7.3	0.0	-4.7	102.8
COc1ccc(C(C(=O)NC(C)(C)C)N(CCC(C)C)C(=O)CCC(=O)Nc2cc(C)on2)cc1 (centres undefined)	3.5	0.1	6.0	99.0
COc1ccccc1NC(=O)c1ccc(-n2ccnc2)c([N+](=O)[O-])c1	-15.6	0.3	13.6	65.9*
COc1ccc(NC(=O)N2c3ccc(OC)cc3C(C)=CC2(C)C)cc1	44.8*	-0.1	11.4	107.5
CC(=O)Nc1ccc(NC2=Nc3ccccc3N3C2=Nc2c(c(C)nn2-c2ccccc2)C3c2ccccc2)cc1 (centres undefined)	13.0	0.2	22.9	67.1
Cc1nnsc1S(=O)c1ccccc1Cl (centres undefined)	7.1	0.4	36.5	97.4
NC(=O)c1csc(-c2ccc(CO)o2)n1	2.8	.	.	.
CN(Cc1ccc(Cl)cc1Cl)C(=O)CNC(=O)c1ccco1	-12.3	0.0	-6.2	100.8
CCC(CC)NC(=O)COc1ccc(OC)cc1C=O	42.2*	0.1	-0.6	98.7
CCCc1cc(=O)n2[nH]c(C)cc2n1	36.7	-0.2	-1.4	82.8*
CCCCS(=O)CC(CS(=O)CCCC)OC(=O)c1ccccc1 (centres undefined)	-12.2	0.1	3.1	.
O=C(O)c1ccc(N/N=C/c2cn(Cc3ccc(F)cc3)c3ccccc23)cc1	45.5*	-0.1	2.7	99.3
CSc1nnc2c(=O)[nH]c(=O)n(C)c2n1	-23.5	.	26.2	97.4
O=C(CNC(=O)c1ccc(Br)cc1)N=Nc1c(O)[nH]c2ccc([N+](=O)[O-])cc12	-32.8	-0.2	28.2	35.0*
COc1cc(/C=C/C(=O)OCC(=O)Nc2sc3c(c2C#N)CCC(C)C3)ccc1OCC#N (centres undefined)	17.3	0.1	-10.8	91.8
Cc1ccc(-c2nc(NC(=O)CSc3cc(C)c4ccccc4n3)ns2)cc1	-111.2	0.2	-0.7	-0.3*
Cc1ccc(NS(=O)(=O)c2ccc3c(c2)NC(=O)CCS3)cc1C	-8.4	0.1	-3.3	.
COC(=O)CCC(=O)N1CCCC(N2CCN(c3cccc(C(F)(F)F)c3)CC2)C1 (centres undefined)	3.5	0.0	-6.7	101.3
O=[N+]([O-])c1c(Nc2ccccn2)cc(Cl)c2nonc12	-28.3	11.1*	26.2	110.3
COc1ccc(O)c(/C=N/n2c(-c3ccco3)csc2=Nc2cccnc2)c1	21.4	-0.1	37.7	1.2*
CCCCN(C)C(=O)c1cc2cc3cc(OC)ccc3nc2o1	.	-0.1	21.4	96.4
CCOc1ccc(/C=N/n2c(C)nc3ccccc3c2=O)cc1	6.3	0.3	-1.4	68.2*
C[c-]1[c-](C)[c-](C)[c-](C)[c-]1C.[Fe].c1cc2nccc(N3CCCC3)[c-]2c1 (centres undefined)	-8.2	0.1	5.7	80.2*!
CN(C)Cc1c(C(=O)N/N=C/c2cccc3ccccc23)nnn1-c1nonc1N	-5.7	-0.3	-0.9	56.2*
COc1ccc(C(=O)Cn2c3ccccc3n3nc(CCC(=O)O)c(=O)nc23)cc1OC	44.1*	-0.2	8.1	99.3
